Assay results taken from ChEMBL document CHEMBL2151018, “Bioassay-guided investigation of the Tanzanian plant Pyrenacantha kaurabassana for potential anti-HIV-active compounds” (J Nat Prod, 2012).
≈ marks a conversion by molar mass, not a printed value.

Assays:
[1] = tested on: Human immunodeficiency virus 1; experiment: Antiviral activity against CCR5-tropic HIV1 NL-AD87 infected in HEK293T cells assessed as inhibition of viral replication after 4 days by beta-galactosidase reporter gene assay; type: functional, organism-based; settings: Human immunodeficiency virus 1, NL-AD87, HEK-293T, 96 h
How it was run: (§1)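 Measured in the proprietary deCIPhR cell-based system using fully replicative virus. Two HIV lab strains from molecular clones differing in coreceptor tropism were used: pNL4-3 (CXCR4 usage) and pNL-AD87 (CCR5 usage). IC50 is the 50% inhibitory concentration in the anti-HIV assay, expressed in μg/mL; IC90 was also determined.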

[2] = (§2) Cytotoxicity against human HEK293T cells after 4 days by Alamar blue assay; type: cell-based, HEK-293T; settings: HEK293T cells, read-out: TC50
HEK-293T = experiment: as §2; type: cell-based; settings: hek-293t, 96 h
[3] = tested on: Human immunodeficiency virus 1; experiment: Antiviral activity against CXCR4-tropic HIV1 NL4-3 infected in HEK293T cells assessed as inhibition of viral replication after 4 days by beta-galactosidase reporter gene assay; type: functional, organism-based; settings: Human immunodeficiency virus 1, NL4-3, HEK-293T, 96 h; how it was run: as §1
[4] = Selectivity index, ratio of TC50 for human HEK293T cells to IC90 for CCR5-tropic HIV1 NL-AD87 infected in HEK293T cells; type: toxicity, cell-based, HEK-293T; settings: read-out: Selectivity Index
[5] = Selectivity index, ratio of TC50 for human HEK293T cells to IC50 for CCR5-tropic HIV1 NL-AD87 infected in HEK293T cells; type: toxicity, cell-based, HEK-293T; settings: read-out: Selectivity Index
[6] = Selectivity index, ratio of TC50 for human HEK293T cells to IC50 for CXCR4-tropic HIV1 NL4-3 infected in HEK293T cells; type: toxicity, cell-based, HEK-293T; settings: read-out: Selectivity Index
[7] = Selectivity index, ratio of TC50 for human HEK293T cells to IC90 for CXCR4-tropic HIV1 NL4-3 infected in HEK293T cells; type: toxicity, cell-based, HEK-293T; settings: read-out: Selectivity Index

Molecule | IC50 [1] [µg/mL] | IC90 [1] [µg/mL] | CC50 at 96 h [2] [µg/mL] | TC90 (HEK-293T) [µg/mL] | IC50 [3] [µg/mL] | IC90 [3] [µg/mL] | selectivity ratio [4] | selectivity ratio [5] | selectivity ratio [6] | selectivity ratio [7]
COc1cc2c(c(-c3cc(O)c4c(O)c5oc6c(C(=O)O)cc(C)cc6c(=O)c5c(O)c4c3OC)c1)CC(C)OC2=O (stereo not given) | 21 (≈ 36.7 µM) | 111 (≈ 194 µM) | > 12.5 | > 12.5 | 21 (≈ 36.7 µM) | 111 (≈ 194 µM) | – | – | – | –
COc1cc2c(c(-c3cc(O)c4c(O)c5oc6c(C(=O)O)cc(C)cc6c(=O)c5c(OC)c4c3OC)c1)CC(C)OC2=O (stereo not given) | 2 (≈ 3.41 µM) | 22 (≈ 37.5 µM) | 31 (≈ 52.9 µM) | 154 (≈ 263 µM) | 2 (≈ 3.41 µM) | 22 (≈ 37.5 µM) | 7 | 15.5 | 15.5 | 7
enfuvirtide | 0.01 | 0.026 | – | – | 0.01 | 0.026 | – | – | – | –
